In ChEMBL document CHEMBL1135907, “Novel 5-substituted 2,4-thiazolidinedione and 2,4-oxazolidinedione derivatives as insulin sensitizers with antidiabetic activities” (J Med Chem, 2002):

Legend:
Rattus norvegicus [1] = test: Plasma concentration at a dose of 1 mg/kg in Jc1SD rats after intravenous administration upon racemisation after 10 min; format: functional, organism-based; set-up: dose 1 mg/kg
Rattus norvegicus [2] = test: Plasma concentration of enantiomer at a dose of 1 mg/kg in Jc1SD rats after intravenous administration upon racemisation after 30 min; format: functional, organism-based; set-up: dose 1 mg/kg
Rattus norvegicus [3] = test: Plasma concentration of enantiomer at a dose of 1 mg/kg in Jc1SD rats after intravenous administration upon racemisation after 10 min; format: functional, organism-based; set-up: dose 1 mg/kg
Rattus norvegicus [4] = test: Plasma concentration at a dose of 1 mg/kg in Jc1SD rats after intravenous administration upon racemisation after 30 min; format: functional, organism-based; set-up: dose 1 mg/kg
Rattus norvegicus [5] = test: Plasma concentration of enantiomer at a dose of 1 mg/kg in Jc1SD rats after intravenous administration upon racemisation after 120 min; format: functional, organism-based; set-up: dose 1 mg/kg
Rattus norvegicus [6] = test: Plasma concentration at a dose of 1 mg/kg in Jc1SD rats after intravenous administration upon racemisation after 15 min; format: functional, organism-based; set-up: dose 1 mg/kg
Rattus norvegicus [7] = test: Plasma concentration of enantiomer at a dose of 1 mg/kg in Jc1SD rats after intravenous administration upon racemisation after 60 min; format: functional, organism-based; set-up: dose 1 mg/kg
Rattus norvegicus [8] = test: Plasma concentration at a dose of 1 mg/kg in Jc1SD rats after intravenous administration upon racemisation after 120 min; format: functional, organism-based; set-up: dose 1 mg/kg
Rattus norvegicus [9] = test: Plasma concentration of enantiomer at a dose of 1 mg/kg in Jc1SD rats after intravenous administration upon racemisation after 15 min; format: functional, organism-based; set-up: dose 1 mg/kg
Rattus norvegicus [10] = test: Plasma concentration at a dose of 1 mg/kg in Jc1SD rats after intravenous administration upon racemisation after 5 min; format: functional, organism-based; set-up: dose 1 mg/kg
Rattus norvegicus [11] = test: Plasma concentration at a dose of 1 mg/kg in Jc1SD rats after intravenous administration upon racemisation after 60 min; format: functional, organism-based; set-up: dose 1 mg/kg
Rattus norvegicus [12] = test: Plasma concentration of enantiomer at a dose of 1 mg/kg in Jc1SD rats after intravenous administration upon racemisation after 5 min; format: functional, organism-based; set-up: dose 1 mg/kg
Mus musculus [13] = organism: Mus musculus; test: Plasma lipid-lowering activity at a dosage of 0.005% in the diet in KKAy mice;LA denotes less than 10% reduction at this dosage; format: functional, organism-based
Summary of the method: (§1)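 KKAy mice (9–13 weeks old), five per group, on powdered CE-2 diet containing compound at 0.001, 0.005 or 0.01% for 4 d. Plasma triglyceride from orbital-vein blood measured enzymatically and reported as maximum percent reduction from control; Dunnett's test; less than 10% reduction flagged.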

[14] = Plasma glucose-lowering activity at a dosage of 0.005% in the diet in KKA(y) mice.; format: functional, Mus musculus
Summary of the method: (§2)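 KKAy mice (9–13 weeks old), five per group, grouped by blood glucose after 3 d on powdered CE-2 chow. Dietary admixture at 0.001, 0.005 or 0.01% for 4 d, food and water ad libitum. Orbital-vein plasma glucose measured enzymatically and expressed as maximum percent reduction versus control; Dunnett's test.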

[15] = Plasma lipid-lowering activity at a dosage of 0.01% in the diet in KKAy mice; format: functional, Mus musculus; summary of the method: as §1
Mus musculus [16] = organism: Mus musculus; test: Plasma glucose-lowering activity at a dosage of 0.01% in the diet in KKAy mice; format: functional; summary of the method: as §2
[17] = Plasma lipid-lowering activity at a dosage of 0.005% in the diet in KKA(y) mice.; format: functional, Mus musculus; summary of the method: as §1
Mus musculus [18] = organism: Mus musculus; test: Effective dose for 25% reduction in plasma lipid-lowering activity in KKAy mice; format: functional
Summary of the method: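 Male/female not stated; KKAy mice, 9–13 weeks old, fed powdered CE-2 chow 3 d, grouped (five per group) by blood glucose. Compounds given as dietary admixture at three levels (0.01, 0.005 or 0.001% in diet) for 4 d. Orbital-vein plasma triglyceride measured enzymatically as % reduction vs control; dose (mg/kg/d) from food intake and body weight; ED25 by linear regression.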

Rattus norvegicus [19] = organism: Rattus norvegicus; test: (§3) Effective dose for 25% reduction in glucose-lowering activity in Wistar fatty rats; format: functional
Summary of the method: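 Wistar fatty rats, 10–15 weeks old, grouped five per group by plasma glucose and triglyceride. Compound suspended in 0.5% methyl cellulose, given orally by stomach tube once daily for 6 d at three concentrations. Animals had CE-2 pellets and water ad libitum. Plasma glucose measured enzymatically on tail-vein blood. ED25 (mg/kg/d) for 25% reduction from control derived by linear regression over the three doses.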

Rattus norvegicus [20] = test: Plasma concentrations of R(+)-64 at a dose of 1 mg/kg in Jc1SD rats after intravenous administration after 5 min; format: functional, organism-based; set-up: dose 1 mg/kg
Rattus norvegicus [21] = test: Plasma concentrations of S(-)-64 at a dose of 1 mg/kg in Jc1SD rats after intravenous administration after 5 min; format: functional, organism-based; set-up: dose 1 mg/kg
Rattus norvegicus [22] = test: Plasma concentrations of R(+)-64 at a dose of 1 mg/kg in Jc1SD rats after intravenous administration after 60 min; format: functional, organism-based; set-up: dose 1 mg/kg
Rattus norvegicus [23] = test: Plasma concentrations of R(+)-64 at a dose of 1 mg/kg in Jc1SD rats after intravenous administration after 120 min; format: functional, organism-based; set-up: dose 1 mg/kg
Rattus norvegicus [24] = test: Plasma concentrations of R(+)-64 at a dose of 1 mg/kg in Jc1SD rats after intravenous administration after 30 min; format: functional, organism-based; set-up: dose 1 mg/kg
Rattus norvegicus [25] = test: Plasma concentrations of S(-)-64 at a dose of 1 mg/kg in Jc1SD rats after intravenous administration after 10 min; format: functional, organism-based; set-up: dose 1 mg/kg
Rattus norvegicus [26] = test: Plasma concentrations of R(+)-64 at a dose of 1 mg/kg in Jc1SD rats after intravenous administration after 15 min; format: functional, organism-based; set-up: dose 1 mg/kg
Rattus norvegicus [27] = test: Plasma concentrations of S(-)-64 at a dose of 1 mg/kg in Jc1SD rats after intravenous administration after 15 min; format: functional, organism-based; set-up: dose 1 mg/kg
Rattus norvegicus [28] = test: Plasma concentrations of S(-)-64 at a dose of 1 mg/kg in Jc1SD rats after intravenous administration after 30 min; format: functional, organism-based; set-up: dose 1 mg/kg
Rattus norvegicus [29] = test: Plasma concentrations of S(-)-64 at a dose of 1 mg/kg in Jc1SD rats after intravenous administration after 60 min; format: functional, organism-based; set-up: dose 1 mg/kg
Rattus norvegicus [30] = test: Plasma concentrations of R(+)-64 at a dose of 1 mg/kg in Jc1SD rats after intravenous administration after 10 min; format: functional, organism-based; set-up: dose 1 mg/kg
Mus musculus [31] = organism: Mus musculus; test: Effective dose for 25% reduction in plasma glucose-lowering activity in KKAy mice; format: functional
Summary of the method: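 KKAy mice (9–13 weeks old), five per group, allocated by blood glucose after 3 d on powdered CE-2 chow. Compounds given as dietary admix at three levels chosen from first screening, 4 d ad libitum. Orbital-vein plasma glucose assayed enzymatically. Dose in mg/kg/d computed from food intake and body weight; ED25 derived by linear regression.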

RXR alpha/PPAR gamma = target: T1, RXR alpha/PPAR gamma (Homo sapiens, UniProt P19793+P37231); test: Transcriptional activation in COS cells expressing PPAR gamma and RXR alpha
T1 sequence (P37231 whole entry): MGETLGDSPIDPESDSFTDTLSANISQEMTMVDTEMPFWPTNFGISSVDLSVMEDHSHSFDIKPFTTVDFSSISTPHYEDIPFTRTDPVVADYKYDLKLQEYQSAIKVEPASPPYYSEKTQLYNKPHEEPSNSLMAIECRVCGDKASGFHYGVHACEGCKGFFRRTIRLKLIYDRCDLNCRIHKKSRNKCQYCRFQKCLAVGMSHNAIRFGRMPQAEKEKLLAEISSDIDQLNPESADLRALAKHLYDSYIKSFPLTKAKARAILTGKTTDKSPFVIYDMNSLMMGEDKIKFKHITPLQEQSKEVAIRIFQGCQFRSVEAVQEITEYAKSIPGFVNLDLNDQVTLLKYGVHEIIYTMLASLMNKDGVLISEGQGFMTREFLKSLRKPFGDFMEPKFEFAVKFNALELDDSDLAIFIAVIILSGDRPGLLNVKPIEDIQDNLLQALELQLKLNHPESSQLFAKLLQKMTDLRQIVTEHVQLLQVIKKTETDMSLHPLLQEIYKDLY
T1 sequence (P19793 whole entry): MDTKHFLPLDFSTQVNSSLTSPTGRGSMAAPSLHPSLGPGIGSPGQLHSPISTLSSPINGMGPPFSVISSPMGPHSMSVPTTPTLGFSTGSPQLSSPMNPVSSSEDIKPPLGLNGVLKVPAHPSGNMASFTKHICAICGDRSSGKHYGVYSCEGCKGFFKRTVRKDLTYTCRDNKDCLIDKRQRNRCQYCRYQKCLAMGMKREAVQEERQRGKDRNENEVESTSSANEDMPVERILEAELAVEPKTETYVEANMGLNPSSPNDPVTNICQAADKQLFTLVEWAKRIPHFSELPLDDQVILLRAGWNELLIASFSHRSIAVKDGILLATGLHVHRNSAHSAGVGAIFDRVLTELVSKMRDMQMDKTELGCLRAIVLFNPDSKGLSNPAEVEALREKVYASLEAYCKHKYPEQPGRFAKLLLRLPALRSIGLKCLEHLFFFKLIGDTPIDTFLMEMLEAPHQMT

Rattus norvegicus [32] = organism: Rattus norvegicus; test: as §3; format: functional; remark: listed apart in the source
Summary of the method: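 Wistar fatty rats (10–15 weeks old), five per group, allocated by plasma glucose and triglyceride. Oral dosing by stomach tube once daily for 6 d at three doses, suspended in 0.5% methyl cellulose; CE-2 pellets and water ad libitum. Tail-vein plasma glucose measured; ED25 taken from the three-dose response by linear regression.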

COc1cc(CCCC2OC(=O)NC2=O)ccc1OCc1nc(-c2ccco2)oc1C (single isomer, unassigned; (-))
Concentration (Rattus norvegicus [1]): 0.04 µg/mL | Concentration (Rattus norvegicus [2]): 3.65 µg/mL | Concentration (Rattus norvegicus [3]): 4.3 µg/mL | Concentration (Rattus norvegicus [4]): 0.05 µg/mL | Concentration (Rattus norvegicus [5]): 1.61 µg/mL | Concentration (Rattus norvegicus [6]): 0.04 µg/mL | Concentration (Rattus norvegicus [7]): 2.94 µg/mL | Concentration (Rattus norvegicus [8]): 0.07 µg/mL | Concentration (Rattus norvegicus [9]): 3.97 µg/mL | Concentration (Rattus norvegicus [10]): 0.04 µg/mL | Concentration (Rattus norvegicus [11]): 0.07 µg/mL | Concentration (Rattus norvegicus [12]): 4.78 µg/mL

Cc1oc(-c2ccccc2)nc1COc1ccc(CC2OC(=O)NC2=O)cc1 (stereo unspecified)
LA (Mus musculus [13]): Less than 10% reduction at this dosage | Activity [14]: 29

Cc1oc(-c2ccccc2)nc1CCOc1ccc(CCCC2SC(=O)NC2=O)cc1 (stereo unspecified)
Activity [15]: 42 | Activity (Mus musculus [16]): 35 | Activity [17]: 18 | Activity [14]: 26

CCc1ccc(CCOc2ccc(CC3SC(=O)NC3=O)cc2)nc1.Cl (stereo unspecified) [PIOGLITAZONE HYDROCHLORIDE]
ED25 (Mus musculus [18]): 6 mg/kg/day | ED25 (Rattus norvegicus [19]): 0.5 mg/kg/day

COc1cc(CCCC2OC(=O)NC2=O)ccc1OCc1nc(-c2ccco2)oc1C (stereo in doubt; (+)-64)
Concentration (Rattus norvegicus [20]): 6.46 µg/mL | Concentration (Rattus norvegicus [21]): 0.02 µg/mL | Concentration (Rattus norvegicus [22]): 3.19 µg/mL | Concentration (Rattus norvegicus [23]): 1.46 µg/mL | Concentration (Rattus norvegicus [24]): 4.78 µg/mL | Concentration (Rattus norvegicus [25]): 0.02 µg/mL | Concentration (Rattus norvegicus [26]): 5.13 µg/mL | Concentration (Rattus norvegicus [27]): 0.02 µg/mL | Concentration (Rattus norvegicus [28]): 0.02 µg/mL | Concentration (Rattus norvegicus [29]): 0.02 µg/mL | Concentration (Rattus norvegicus [30]): 6.06 µg/mL

Cc1sc(-c2ccccc2)nc1COc1ccc(CCCC2OC(=O)NC2=O)cc1 (single isomer, unassigned; (+))
ED25 (Mus musculus [31]): 1.44 mg/kg/day | EC50 (RXR alpha/PPAR gamma): 269 nM | ED25 (Rattus norvegicus [32]): 0.23 mg/kg/day

Cc1sc(-c2ccccc2)nc1COc1ccc(CCCC2OC(=O)NC2=O)cc1 (single isomer, unassigned; (-))
EC50 (RXR alpha/PPAR gamma): > 1000 nM | ED25 (Rattus norvegicus [32]): 3 mg/kg/day
